Legend:
[1] = system: Rattus norvegicus; assay: (§1) Compound was tested in vivo for Iron mobilization efficacy against hepatocytes in normal fasted rats (loaded with [59Fe]-Ferritin).; type: functional, Hepatocyte; set-up: concentration or dose not given beside the values
Procedure, shortened: (§2)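 Fasted normal rats (190–230 g) received [59Fe]ferritin by tail vein to label hepatocyte iron. One hour later chelator was given orally at 450 µmol/kg; controls received an equal volume of water. Rats were kept in metabolic cages, with food allowed 1 h after dosing and water unrestricted. At 24 h, liver and GI tract plus feces were gamma-counted. Mean ± SD, n=5.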

[2] = Affinity constant log K2 value for Fe(III) complex; type: ADME
Procedure, shortened: (§3)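 Spectrophotometric titration of Fe(III) with ligand at a ligand:iron ratio of about 10:1, with 0.2 M KOH added by programmed autoburette. Full spectra were recorded across pH, e.g. 1.59–10.05 with [Fe(III)] = 1.8×10^-4 M. Cumulative stability constants were optimized by non-linear least-squares regression using the predetermined pKa values, electrode slope and electrode zero.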

[3] = Partition coefficient (logD7.4); type: physicochemical; conditions: octanol/water, pH 7.4
Procedure, shortened: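 Partitioning between 1-octanol and 50 mM MOPS buffer pH 7.4 (mutually saturated) in an automated continuous-flow filter-probe system. Compound was dissolved in buffer to an absorbance of 0.5–1.5 at ~280 nm. The aqueous phase was separated by a hydrophilic cellulose filter and monitored spectrophotometrically. D7.4 was calculated after each octanol addition.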

[4] = Affinity constant log K3 value for Fe(III) complex; type: ADME; procedure, shortened: as §3
[5] = Ligand pka1 value was investigated by potentiometric titration; type: physicochemical; conditions: read-out: pKa1
Procedure, shortened: (§4)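 Simultaneous potentiometric and UV/vis titration in 0.1 M KCl (25 mL), acidified with 0.2 M HCl and titrated with 0.2 M KOH in 0.01-mL increments. Run at 25 ± 0.5 °C under argon. Electrode zero was set by a blank titration using Gran's plot. pKa values came from non-linear least-squares regression, accurate to ±0.02 pH unit.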

[6] = Affinity constant log K1 value for Fe(III) complex; type: ADME; procedure, shortened: as §3
[7] = Affinity constant log beta-3 value for Fe(III) complex; type: ADME; procedure, shortened: as §3
[8] = Partition coefficient (logP); type: physicochemical; conditions: octanol/water
[9] = Ligand pka2 value was investigated by potentiometric titration; type: physicochemical; conditions: read-out: pKa2; procedure, shortened: as §4
[10] = system: Rattus norvegicus; assay: Compound was tested in vivo for Iron mobilization against hepatocytes in normal fasted rats (loaded with [59Fe]-Ferritin).; type: functional, Hepatocyte; procedure, shortened: as §2
[11] = pFe3+ (negative logarithm of the concentration of the free Iron(III) in solution) of the compound.; type: ADME
Procedure, shortened: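 pFe3+ is the negative log of free Fe(III), calculated from the ligand pKa values and Fe(III) stability constants at total ligand 10^-5 M, total iron 10^-6 M, pH 7.4.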

[12] = Ligand pka2 value was investigated by spectrophotometric titration; type: physicochemical; conditions: read-out: pKa2; procedure, shortened: as §4
[13] = system: Rattus norvegicus; assay: Compound was tested in vivo for Iron mobilization efficacy against hepatocytes in normal fasted rats(loaded with [59Fe]-Ferritin).; type: functional, Hepatocyte
Procedure, shortened: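 Normal fasted rats (190–230 g); hepatocyte iron labelled with [59Fe]ferritin given by tail vein. One hour later, chelator 450 µmol/kg was given orally; controls received an equivalent volume of water. Rats were housed in individual metabolic cages with urine and feces collected. Killed 24 h after ferritin; liver and GI tract with contents and feces were gamma counted. Means ± SD, n=5.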

[14] = Ligand pka1 value was investigated by spectrophotometric titration; type: physicochemical; conditions: read-out: pKa1; procedure, shortened: as §4
[15] = system: Rattus norvegicus; assay: as §1; type: functional, Hepatocyte; procedure, shortened: as §2
[16] = system: Rattus norvegicus; assay: Compound was tested in vivo for Iron mobilization against hepatocytes in normal fasted rats ( loaded with [59Fe]-Ferritin).; type: functional, Hepatocyte; procedure, shortened: as §2

Log K2 [2] | logD [3] | Log K3 [4] | pKa [5] | Log K1 [6] | Log beta3 [7] | logP [8] | pKa [9] | pFe3 [11] | pKa [12] | pKa [14] | SMILES | Efficacy [1] [%] | Iron mobilization [10] [%] | Efficacy [13] [%] | Iron mobilization [15] [%] | Iron mobilization [16] [%]
– | – | – | – | – | – | – | – | – | – | – | Cc1c(O)c(=O)ccn1CCCO | 26 | – | – | – | –
11.09 | -0.606 | 9.05 | 3.54 | 15.38 | 35.5 | -0.606 | 8.99 | 21.5 | – | – | Cc1cc(=O)c(O)c(C(C)O)n1C (stereo not drawn) | 44.5 | 48.4 | – | – | –
10.87 | -1.12 | 8.87 | 2.98 | 14.93 | 34.7 | -1.12 | 8.72 | 21.5 | – | – | CC(O)c1c(O)c(=O)ccn1CCCO (stereo not drawn) | 10.6 | 14.5 | – | – | –
– | 1.16 | – | – | – | – | 1.16 | – | – | – | – | CCc1c(O)c(=O)ccn1CCOC(=O)C(C)(C)C | 19.1 | – | – | – | –
– | 0.749 | – | – | – | – | 0.749 | – | – | – | – | O=C(OCCCn1ccc(=O)c(O)c1CO)c1ccccc1 | 52.1 | 56 | – | – | –
11.27 | -1.32 | 9.58 | 2.92 | 14.47 | 35.3 | -1.32 | 9.11 | 20.9 | 9.11 | – | Cn1ccc(=O)c(O)c1CO | 4.6 | 8.44 | – | – | –
– | – | – | – | – | – | – | – | – | – | – | CCc1c(O)c(=O)ccn1CCO | 12.9 | – | – | – | –
11.48 | -0.134 | 9.05 | 3.76 | 14.5 | 35 | -0.134 | 9 | 21 | – | 3.78 | CCC(O)c1c(O)c(=O)cc(C)n1C (stereo not drawn) | 56.5 | 60.4 | – | – | –
10.97 | -0.575 | 8.9 | 3.03 | 15.21 | 35.1 | -0.575 | 8.77 | 21.4 | – | – | CCn1ccc(=O)c(O)c1C(C)O (stereo not drawn) | 50.6 | – | – | 54.5 | –
11.57 | -1.01 | 9.55 | 3.32 | 14.39 | 35.5 | -1.01 | 9.44 | 20.4 | – | – | Cc1cc(=O)c(O)c(CO)n1C | 0.6 | 4.5 | – | – | –
11.6 | -0.652 | 9.64 | 3.29 | 14.37 | 35.6 | -0.652 | 9.45 | 20.4 | – | – | CCn1c(C)cc(=O)c(O)c1CO | 9 | 12.9 | – | – | –
11.16 | -0.854 | 9.43 | 2.8 | 14.66 | 35.3 | -0.854 | 9.27 | 21 | – | – | CCn1ccc(=O)c(O)c1CO | 29.4 | – | – | – | 33.3
10.01 | -1.25 | 9.57 | 3.02 | 15.67 | 35.3 | -1.25 | 9.29 | 20.7 | – | – | O=c1ccn(CCCO)c(CO)c1O | 7.8 | 11.7 | – | – | –
11.76 | – | 9.84 | 3.81 | 15.2 | 36.8 | – | 9.93 | 19.7 | – | – | CCc1c(O)c(=O)ccn1CC | 55.8 | – | – | – | –
– | 1.25 | – | – | – | – | 1.25 | – | – | – | – | Cc1c(O)c(=O)ccn1CCCOC(=O)c1ccccc1 | 32.5 | – | – | – | –

SMILES | Log K2 [2] | logD [3] | Log K3 [4] | pKa [5] | Log K1 [6] | Log beta3 [7] | logP [8] | pKa [9] | pFe3 [11] | pKa [12] | pKa [14] | Efficacy [1] [%] | Iron mobilization [10] [%] | Efficacy [13] [%] | Iron mobilization [15] [%] | Iron mobilization [16] [%]
Cc1c(O)c(=O)ccn1C [DEFERIPRONE] | 12.19 | – | 9.69 | – | 14.56 | 36.4 | – | 9.77 | 19.4 | – | – | – | – | 9.5 | – | –

— ChEMBL document CHEMBL1132479, “Synthesis, physicochemical characterization, and biological evaluation of 2-(1'-hydroxyalkyl)-3-hydroxypyridin-4-ones: novel iron chelators with enhanced pFe(3+) values” (J Med Chem, 1999)
